For six molecules, Retention_time and Ratio IC50 results are on record in ChEMBL document CHEMBL3351726 (J Med Chem, 2014).

The nature of data set [1]: Retention time of the compound measured over 30 mins at flow rate of 1 mL/min by HPLC. Type of data set: physicochemical. The conditions noted are these: 0.5 h. Summed up: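 Reversed-phase analytical HPLC or LC−MS on a SymmetryShield RP18 column (5 μm, 4.6 × 150 mm). Gradient 10−60% B over 30 min at 1 mL/min; A = 0.1% TFA in water, B = 0.1% TFA in acetonitrile.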
Data set [2] can be described thus: Retention time of the compound measured over 15 mins at flow rate of 1 mL/min by HPLC.
Data set [3] concerns HEK293. In words: Selectivity ratio of IC50 for rat Nav1.2 expressed in HEK-293 cells to IC50 for human Nav1.7 expressed in HEK-293 cells. Type of data set: cell-based.

Residues, ends and D or L forms follow the SMILES beside them.

Regarding `CSCC[C@@H]1NC(=O)CNC(=O)[C@H](CCC(=O)O)NC(=O)[C@@H]2CSSC[C@H](NC(=O)[C@@H](N)Cc3ccc(O)cc3)C(=O)N[C@@H](CCC(N)=O)C(=O)N[C@@H](CCCCN)C(=O)N[C@@H](Cc3c[nH]c4ccccc34)C(=O)N[C@@H](CCSC)C(=O)N[C@@H](Cc3c[nH]c4ccccc34)C(=O)N[C@@H]([C@@H](C)O)C(=O)N[C@H]3CSSC[C@H](NC(=O)[C@H](C(C)C)NC1=O)C(=O)N[C@@H](CCCNC(=N)N)C(=O)N[C@@H](CC(C)C)C(=O)N[C@@H](Cc1c[nH]c4ccccc14)C(=O)N[C@H](C(=O)N[C@@H](CCCCN)C(=O)N[C@@H](CCCCN)C(=O)N[C@@H](CCCCN)C(=O)N[C@@H](CC(C)C)C(=O)N[C@@H](Cc1c[nH]c4ccccc14)C(=O)O)CSSC[C@H](NC(=O)[C@H](CCCCN)NC(=O)[C@H](CCCNC(=N)N)NC(=O)[C@H](CCC(=O)O)NC(=O)[C@H](CO)NC(=O)[C@H](CC(=O)O)NC3=O)C(=O)N2`, the figures for the Retention_time in data set [1] and in data set [2] were 14.54 min and 9.35 min, respectively.

Regarding `CSCC[C@@H]1NC(=O)[C@H](Cc2c[nH]c3ccccc23)NC(=O)[C@H](CCCCN)NC(=O)[C@H](CCC(N)=O)NC(=O)[C@@H](NC(=O)[C@@H](N)Cc2ccc(O)cc2)CSSC[C@@H]2NC(=O)[C@@H]3CSSC[C@@H](C(=O)N[C@@H](CCCCN)C(=O)N[C@@H](CCCCN)C(=O)N[C@@H](CCCCN)C(=O)N[C@@H](CC(C)C)C(=O)N[C@@H](Cc4c[nH]c5ccccc45)C(=O)O)NC(=O)[C@H](Cc4c[nH]c5ccccc45)NC(=O)[C@H](CC(C)C)NC(=O)[C@H](CCCNC(=N)N)NC(=O)[C@H](CSSC[C@H](NC(=O)[C@H]([C@@H](C)O)NC(=O)[C@H](Cc4c[nH]c5ccccc45)NC1=O)C(=O)N[C@@H](CC(=O)O)C(=O)N[C@@H](CO)C(=O)N[C@@H](CCC(=O)O)C(=O)N[C@@H](CCCNC(=N)N)C(=O)N[C@@H](CCCCN)C(=O)N3)NC(=O)[C@H](C(C)C)NC(=O)[C@H](CC(C)C)NC(=O)CNC(=O)[C@H](CCC(=O)O)NC2=O`, the Ratio IC50 in data set [3] came out at 26. In addition, the Retention_time in data set [1] is on record as 15.44 min; in data set [2] it was 9.87 min.

Consider `CC[C@H](C)[C@H](NC(=O)[C@@H](NC(=O)[C@H](CCCCN)NC(=O)[C@H](CCCCN)NC(=O)[C@@H]1CSSC[C@@H]2NC(=O)[C@H](CCCCN)NC(=O)[C@H](CCCNC(=N)N)NC(=O)[C@H](CCC(=O)O)NC(=O)[C@H](CO)NC(=O)[C@H](CC(=O)O)NC(=O)[C@@H]3CSSC[C@H](NC(=O)[C@H](C(C)C)NC(=O)[C@H](CCSC)NC(=O)CNC(=O)[C@H](CCC(=O)O)NC(=O)[C@H](CSSC[C@H](NC(=O)[C@@H](N)Cc4ccc(O)cc4)C(=O)N[C@@H](CCC(N)=O)C(=O)N[C@@H](CCCCN)C(=O)N[C@@H](Cc4c[nH]c5ccccc45)C(=O)N[C@@H](CCSC)C(=O)N[C@@H](Cc4c[nH]c5ccccc45)C(=O)N[C@@H]([C@@H](C)O)C(=O)N3)NC2=O)C(=O)N[C@@H](CCCNC(=N)N)C(=O)N[C@@H](CC(C)C)C(=O)N[C@@H](Cc2c[nH]c3ccccc23)C(=O)N1)[C@@H](C)CC)C(=O)O`, for which the Ratio IC50 in data set [3] came out at 2. The values for the Retention_time in data set [1] and in data set [2] were 18.47 min and 9.44 min, respectively.

Regarding `CSCC[C@@H]1NC(=O)CNC(=O)[C@H](CCC(=O)O)NC(=O)[C@@H]2CSSC[C@H](NC(=O)[C@@H](N)Cc3ccc(O)cc3)C(=O)N[C@@H](CCC(N)=O)C(=O)N[C@@H](CCCCN)C(=O)N[C@@H](Cc3c[nH]c4ccccc34)C(=O)N[C@@H](CCSC)C(=O)N[C@@H](Cc3c[nH]c4ccccc34)C(=O)N[C@@H]([C@@H](C)O)C(=O)N[C@H]3CSSC[C@H](NC(=O)[C@H](C(C)C)NC1=O)C(=O)N[C@@H](CCCNC(=N)N)C(=O)N[C@@H](CC(C)C)C(=O)N[C@@H](Cc1c[nH]c4ccccc14)C(=O)N[C@H](C(=O)N[C@@H](CCCCN)C(=O)N[C@@H](CCCCN)C(=O)N[C@@H](CCCCN)C(=O)N[C@@H](CC(C)C)C(=O)N[C@@H](Cc1c[nH]c4ccccc14)C(N)=O)CSSC[C@H](NC(=O)[C@H](CCCCN)NC(=O)[C@H](CCCNC(=N)N)NC(=O)[C@H](CCC(=O)O)NC(=O)[C@H](CO)NC(=O)[C@H](CC(=O)O)NC3=O)C(=O)N2`, the Retention_time is given as 14.78 min in data set [1] and 9 min in data set [2].

Take `CC[C@H](C)[C@H](NC(=O)[C@H](CCCCN)NC(=O)[C@H](CCCCN)NC(=O)[C@@H]1CSSC[C@@H]2NC(=O)[C@H](CCCCN)NC(=O)[C@H](CCCNC(=N)N)NC(=O)[C@H](C)NC(=O)[C@H](CO)NC(=O)[C@H](CC(=O)O)NC(=O)[C@@H]3CSSC[C@H](NC(=O)[C@H](C(C)C)NC(=O)[C@H](CC(C)C)NC(=O)CNC(=O)[C@H](CCC(=O)O)NC(=O)[C@H](CSSC[C@H](NC(=O)[C@@H](N)Cc4ccc(O)cc4)C(=O)N[C@@H](CCC(N)=O)C(=O)N[C@@H](CCCCN)C(=O)N[C@@H](Cc4c[nH]c5ccccc45)C(=O)N[C@@H](CCSC)C(=O)N[C@@H](Cc4c[nH]c5ccccc45)C(=O)N[C@@H]([C@@H](C)O)C(=O)N3)NC2=O)C(=O)N[C@@H](CCCNC(=N)N)C(=O)N[C@@H](CC(C)C)C(=O)N[C@@H](Cc2c[nH]c3ccccc23)C(=O)N1)C(=O)N[C@H](C(=O)N[C@@H](Cc1c[nH]c2ccccc12)C(=O)O)[C@@H](C)CC` (HELM PEPTIDE1{Y.C.Q.K.W.M.W.T.C.D.S.A.R.K.C.C.E.G.L.V.C.R.L.W.C.K.K.I.I.W}$PEPTIDE1,PEPTIDE1,2:R3-16:R3|PEPTIDE1,PEPTIDE1,9:R3-21:R3|PEPTIDE1,PEPTIDE1,15:R3-25:R3$$$V2.0): the Ratio IC50 in data set [3] was found to be 9. Besides, the Retention_time in data set [1] came to 15.83 min; in data set [2], 9.29 min.

Take `[H][C@]12CSSC[C@@H](C(=O)N[C@@H](CCCCN)C(=O)N[C@@H](CCCCN)C(=O)N[C@H](C(=O)N[C@H](C(=O)O)[C@@H](C)CC)[C@@H](C)CC)NC(=O)[C@H](Cc3c[nH]c4ccccc34)NC(=O)[C@H](CC(C)C)NC(=O)[C@H](CCCNC(=N)N)NC(=O)[C@]3([H])CSSC[C@]([H])(NC(=O)[C@]([H])([C@@H](C)O)NC(=O)[C@H](Cc4c[nH]c5ccccc45)NC(=O)[C@H](CCSC)NC(=O)[C@H](Cc4c[nH]c5ccccc45)NC(=O)[C@H](CCCCN)NC(=O)[C@H](CCC(N)=O)NC(=O)[C@@H](NC(=O)[C@@H](N)Cc4ccc(O)cc4)CSSC[C@]([H])(NC1=O)C(=O)N[C@@H](CCC(=O)O)C(=O)NCC(=O)N[C@@H](CC(C)C)C(=O)N[C@@H](C(C)C)C(=O)N3)C(=O)N[C@@H](CC(=O)O)C(=O)N[C@@H](CO)C(=O)N[C@@H](C)C(=O)N[C@@H](CCCNC(=N)N)C(=O)N[C@@H](CCCCN)C(=O)N2` (HELM PEPTIDE1{Y.C.Q.K.W.M.W.T.C.D.S.A.R.K.C.C.E.G.L.V.C.R.L.W.C.K.K.I.I}$PEPTIDE1,PEPTIDE1,2:R3-16:R3|PEPTIDE1,PEPTIDE1,9:R3-21:R3|PEPTIDE1,PEPTIDE1,15:R3-25:R3$$$V2.0): the Retention_time in data set [1] stood at 12.58 min; in data set [2], 7.9 min.
